Test: Toxicity liver stage against HepG2, at 10uM
Format: cell-based
Parameters: test concentration 10 uM, cell line HepG2-A16-CD81EGFP
Details: human, HepG2-A16-CD81EGFP cells; read-out: INHIBITION
In short: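 Uninfected HepG2-A16-CD81EGFP cells, 3 × 10^3 per well, 1536-well, plated on prespotted compound at 10 μM final, parasite-free screening media added to match infected plates; puromycin 10 μM positive, DMSO 0.5% negative; run in parallel with 48 h PbLuc assay at 37 °C, 5% CO2; viability by CellTiter-Glo luminescence, normalized to controls.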

Row | SMILES | cytotoxicity at 10 µM [%]
1 | COc1ccc2c(c1)nc1n2[C@@H](CNCc2cnn(C)c2)COC1 | -6.8
2 | CC(=O)N1N=C(c2cccs2)OC1C(=O)Nc1ccc(C(C)C)cc1 (stereo unspecified) | -12.7
3 | CCN(CC)CCNC(=O)CCc1c(C)nn(-c2ccccc2Br)c1C | 10.6
4 | C[C@@H](O)CNC(=O)c1nc(Cc2c(Cl)cccc2Cl)no1 | 0.483
5 | Cn1cccc1CN(C(=O)Cc1cccs1)C1CC1 | 7.53
6 | Cn1cc(C(=O)NCC(Cc2cccc(F)c2)N2CCCCC2=O)nn1 (stereo unspecified) | -1.13
7 | Cc1cccc(NC(=O)C2CSc3ncc(C)c(=O)n3C2)n1 (stereo unspecified) | 0.0115
8 | CCOCC1COCCC12CCN(C(=O)C1=CCCCC1)CC2 (stereo unspecified) | -3.09
9 | CC1N(C)C(=O)COC12CCN(C(=O)CCc1ccccc1)CC2 (stereo unspecified) | 0.227
10 | CCc1ccc(C(=O)N2C[C@@H]3COC[C@@H](C(=O)NC)[C@@H]3C2)cc1 | 1.58
11 | Cc1cccc(C(=O)N2CCCn3cnc(CN4CCCC4=O)c3C2)n1 | 15.7
12 | CCC(=O)N1CCC2(COCc3cnc(NCc4ccco4)nc32)C1 (stereo unspecified) | -12.9
13 | O=C(NCC1CCCO1)c1nc2c(s1)CCCN2C(=O)C1CC1 (stereo unspecified) | -0.464
14 | NCC1Cn2nnc(-c3cccc(F)c3)c2CO1 (stereo unspecified) | -12.1
15 | Cc1cccc(CN2C[C@@H]3COC[C@]3(COc3ccc(C#N)cn3)C2)n1 | -21.2
16 | O=C(O)Cn1nc(C2CC2)c2c(-c3ccc(F)cc3)ccnc21 | -3.32
17 | c1cnc(-c2nn3c(CN4CCCCC4)nnc3s2)cn1 | 5.31
18 | CCn1nc(C)c(CN(C)S(=O)(=O)c2cnn(C)c2)c1C | 5.62
19 | Cc1ccc(C2CCCN(S(C)(=O)=O)C2)nc1 (stereo unspecified) | 2.32
20 | CC(=O)NCCNC(=O)Nc1ccc(Br)cc1C(C)C | 6.54
21 | O=C(CN(Cc1cccs1)C1CCS(=O)(=O)C1)NC1CCCCC1 (stereo unspecified) | -7.53

Row | SMILES | cytotoxicity at 10 µM [%]
22 | Cn1nc(C(=O)NC2(c3ccc(Cl)cc3)CCCC2)ccc1=O | -4.47
23 | COc1ccc(CNc2cc(-c3nc(C)no3)ccn2)c(OC)c1 | 9.07
24 | CC(C)c1nc(C(=O)N2CCc3ccccc3C2C(=O)O)cs1 (stereo unspecified) | 9.63
25 | COc1ccc(CCC(=O)N2CCN(c3nc(C)ns3)CC2)cc1 | 6.26
26 | NC(=O)NC1CCN(Cc2ccccc2OCC(F)(F)F)CC1 | 0.451
27 | CCc1nnc2n1CCN(C(=O)c1cnc3c(cnn3C(C)C)c1)C2 | -7.58
28 | COc1cccc(S(=O)(=O)NC(=O)c2c(C)noc2C(C)C)c1 | -6.83
29 | FC(F)CN1CCC(NCCc2ccc(-n3cccn3)cc2)CC1 | 14.5
30 | Cc1nnc2n1CCN(C(=O)C(OC1CCCC1)c1ccccc1)C2 (stereo unspecified) | 5.87
31 | CC(C)(C)OC(=O)N1CCCN(c2nnc(C3CC3)s2)CC1 | 8.05
32 | CCc1nc(CNc2ccc(C(=O)NCc3ccco3)cc2C)no1 | 2.4
33 | COC(=O)C(O)C1CCN(Cc2cccc(-n3cccn3)c2)CC1 (stereo unspecified) | -16.5
34 | Cc1cccc(N(CCC(N)=O)CC(=O)Nc2ccccc2)c1 | -9.5
35 | CS(=O)(=O)N1CCN(CC(=O)Nc2cccc(Cl)c2)CC1 | -50.8
36 | O=S(=O)(NC1CCCCC12OCCO2)c1cc(F)cc(F)c1 (stereo unspecified) | -3.55
37 | COCC1CN(C(=O)Nc2ccc(Cl)cc2Cl)CCO1 (stereo unspecified) | 4.26
38 | COc1ccc(NC(=O)c2ccc[nH]2)c(N2CCN(C(C)=O)CC2)n1 | -11.2
39 | O=C(NCCc1ccccn1)NC1CCN(c2ncccn2)CC1 | -16.3
40 | Cc1ccc(N2C[C@H]3OCC[C@H]3[C@H](C(=O)NC3CCC3)C2)nn1 | -69.9
41 | COc1cc(N2CC[C@H](O)[C@@H]2Cc2cccnc2)ncn1 | -71.8
42 | CCC(=O)N1CCN(C(=O)c2ccc(OC)o2)[C@H]2CS(=O)(=O)C[C@H]21 | 0.224

Row | SMILES | cytotoxicity at 10 µM [%]
43 | Cc1cccc(C(Nc2nccc(C)n2)C2CC2)n1 (stereo unspecified) | -2.67
44 | CC(C)CCN1CCCC(Cn2cc(CCO)nn2)C1 (stereo unspecified) | -6.02
45 | OC[C@H]1CN(Cc2c(Cl)cncc2Cl)C[C@H]1CN1CCCC1 | -127
46 | CCCN1CCC(CC(=O)N2CCC(C(O)c3nccn3C)CC2)CC1 (stereo unspecified) | -1.13
47 | Cc1cc(CN2CCC(CNC(=O)c3noc4c3CCCC4)C2)[nH]n1 (stereo unspecified) | -142
48 | Cc1cccc2cc(CN3CCC(N4CCOCC4)CC3)c(=O)[nH]c12 | -12
49 | CCN(CC)C(=O)[C@@H]1C[C@@H](NC(=O)c2ccoc2)CN1C | 2.37
50 | CC(C)(C(=O)NCC1CCN(Cc2cccnc2)C1)c1ccccc1 (stereo unspecified) | -1.66
51 | CCN1CC(C(=O)N2CCN(CCn3cccc3)CC2)CCC1=O (stereo unspecified) | 1.87
52 | Cc1nc(CCCNC(=O)[C@H]2CNC[C@@H](C(=O)N3CCCC3)C2)sc1C | -132
53 | Cc1ccc(C2(CN(C)Cc3sccc3C)CCNCC2)nc1 | 8.15
54 | CCCc1cc(N2CCC(NCC3(O)CCCCC3)CC2)nc(C)n1 | -2.48
55 | CC[C@@]1(O)CCN(C(=O)CN(C)Cc2ccc(F)cc2)C[C@H]1O | 3.38
56 | COc1cccc2c1OCC(Cc1ccc(N)nc1C)C2 (stereo unspecified) | 3.29
57 | CCc1nnc(CNC(=O)CCC2CCCCN2C)s1 (stereo unspecified) | -147
58 | O=C(CC1CCc2ccccc21)N1CCC(O)(c2cccnc2)CC1 (stereo unspecified) | 7.19
59 | Cc1cnn(CCNCc2ccc(C#N)cc2)c1 | -10.7
60 | Cc1nc(CN2CCN(C(C)c3nc(C(C)C)no3)CC2)oc1C (stereo unspecified) | -9.16
61 | O=C1COc2ccc(C(=O)NS(=O)(=O)c3ccc(F)cc3F)cc2N1 | -4.72
62 | CNC(=O)c1ccc(CN(C(=O)c2scnc2C)C2CC2)cc1 | -3.09
63 | Cc1ccc(Cl)cc1N1CCC(CNC(=O)CC(F)(F)F)C1 (stereo unspecified) | -9.7

Row | SMILES | cytotoxicity at 10 µM [%]
64 | Cc1noc(CCCC(=O)NC(C)c2cn(-c3ccccc3)nn2)n1 (stereo unspecified) | -8.18
65 | Fc1ccc(-c2cnc(CN3CCCC3Cn3cccn3)o2)cc1 (stereo unspecified) | -7.52
66 | Cc1cc(C)n(C2CN(CC(O)c3ccc(F)cc3)C2)n1 (stereo unspecified) | -13
67 | CC(C)C(=O)NC1CCN(Cc2cccc3c2OCCO3)CC1 | -0.818
68 | CCC(C)NC(=O)NCCCn1nc2ccccn2c1=O (stereo unspecified) | -8.08
69 | N#Cc1ccccc1OCCN1CCCCC1Cn1cncn1 (stereo unspecified) | -6.04
70 | Cc1cc(C(=O)NCCn2nc3ccccn3c2=O)[nH]n1 | -4.92
71 | Cc1nc[nH]c1CN(Cc1ccccc1)C1CC(C)(C)NC(C)(C)C1 | 0.968
72 | Cc1nc(CN2CCCC3(CCN(c4cnn(C)c4)C3=O)C2)cs1 (stereo unspecified) | 3.16
73 | CC1c2ncc(CNC(=O)C3CC3)n2CCN1Cc1ccncc1 (stereo unspecified) | -5.72
74 | c1coc(CN2CCO[C@H]3[C@@H](OCC4CC4)CC[C@@H]32)c1 | 6.68
75 | CCOCC1c2c(cnn2CC2CC2)CCN1C(=O)c1ccncn1 (stereo unspecified) | -118
76 | CC(C)CN1CCN(C)C2(CCN(Cc3ccsc3)CC2)C1=O | 4.08
77 | CC(C)N1Cc2c(C(=O)N3CCOCC3)nn(C)c2C1 | 0.0756
78 | CC(C)CN1CCC2(CC1)CC(NS(C)(=O)=O)c1ccccc1O2 (stereo unspecified) | -4.44
79 | N#Cc1ccccc1CN1C[C@H]2CC[C@@H](C1)N(Cc1cscn1)C2=O | -8.42
80 | O=C(CCN1C[C@@H]2CC[C@H]1CN(c1ncccn1)C2)NCc1ccco1 | -1.18
81 | COc1nccnc1N1C[C@H]2CC[C@@H](C1)N(CC=C(C)C)C2=O | 1.76

From ChEMBL document CHEMBL4513216, “Probing the Open Global Health Chemical Diversity Library for Multistage-Active Starting Points for Next-Generation Antimalarials” (ACS Infect Dis, 2020)
